Key:
Type in all cases: functional, cell-based
[1] = system: HL-60; experiment: Cytotoxicity against human HL60 cells incubated for 3 days by CellTiter-Glo luminescent assay; conditions: HL-60, 72 h
In short: (§1)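 CellTiter-Glo viability read-out on leukemia cell lines. IC50 reported as the average of triplicates.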

[2] = system: KG-1; experiment: Cytotoxicity against human KG1 cells incubated for 3 days by CellTiter-Glo luminescent assay; conditions: KG-1, 72 h; in short: as §1
[3] = system: Jurkat; experiment: Cytotoxicity against human Jurkat cells incubated for 3 days by CellTiter-Glo luminescent assay; conditions: 72 h; in short: as §1
[4] = system: NALM-6; experiment: Cytotoxicity against human NALM6 cells incubated for 3 days by CellTiter-Glo luminescent assay; conditions: NALM-6, 72 h; in short: as §1

N#Cc1ccc(NC(=O)c2cc(-c3ccncc3)ccc2O)cc1
IC50 [1]: 5410 nM
IC50 [2]: 7990 nM

N#Cc1ccc(NC(=O)c2cc(Br)c(-c3ccccc3)cc2O)cc1
IC50 [1]: 700 nM
IC50 [2]: 850 nM

O=C(Nc1ccc(C(F)(F)F)cc1)c1cc(Br)c(F)cc1O
IC50 [1]: 450 nM
IC50 [2]: 820 nM
IC50 [3]: 880 nM
IC50 [4]: 1300 nM

N#Cc1ccc(NC(=O)c2ccc(-c3ccncc3)cc2O)cc1
IC50 [1]: 7090 nM
IC50 [2]: 8840 nM

O=C(Nc1cc(C(F)(F)F)cc(C(F)(F)F)c1)c1cc(Cl)ccc1O [IMD-0354]
IC50 [1]: 160 nM
IC50 [2]: 500 nM
IC50 [3]: 480 nM
IC50 [4]: 630 nM

O=C(Nc1ccc(OC(F)(F)F)cc1)c1cc(F)ccc1O
IC50 [1]: 850 nM
IC50 [2]: 780 nM
IC50 [3]: 810 nM
IC50 [4]: 1210 nM

N#Cc1ccc(CC(=O)c2cc(F)ccc2O)cc1
IC50 [1]: > 10000 nM
IC50 [2]: > 10000 nM

O=C(Nc1ccc(C(F)(F)F)cc1)c1ccc(Cl)cc1O
IC50 [1]: 630 nM
IC50 [2]: 580 nM
IC50 [3]: 670 nM
IC50 [4]: 1180 nM

O=C(Nc1ccc(C(F)(F)F)cc1)c1ccc(Br)cc1O
IC50 [1]: 360 nM
IC50 [2]: 340 nM
IC50 [3]: 500 nM
IC50 [4]: 690 nM

O=C(Nc1cc(C(F)(F)F)cc(C(F)(F)F)c1)c1cc(Cl)c(F)cc1O
IC50 [1]: 430 nM
IC50 [2]: 470 nM
IC50 [3]: 730 nM
IC50 [4]: 2130 nM

O=C(Nc1ccc(C(F)(F)F)cc1)c1cc(F)ccc1O
IC50 [1]: 490 nM
IC50 [2]: 1700 nM
IC50 [3]: 580 nM
IC50 [4]: 2090 nM

N#Cc1ccc(NC(=O)c2ccc(Br)cc2O)cc1
IC50 [1]: 1210 nM
IC50 [2]: 1450 nM

N#Cc1ccc(NC(=O)c2c(O)ccc3ccccc23)cc1
IC50 [1]: 4430 nM
IC50 [2]: 3760 nM

N#Cc1cccc(NC(=O)c2cc(F)ccc2O)c1
IC50 [1]: 7750 nM
IC50 [2]: 9100 nM

N#Cc1cc(Cl)ccc1NC(=O)c1ccc2cccnc2c1O
IC50 [1]: 790 nM
IC50 [2]: 3540 nM
IC50 [3]: 170 nM
IC50 [4]: 280 nM

O=C(Nc1cc(C(F)(F)F)cc(C(F)(F)F)c1)c1cc(F)ccc1O
IC50 [1]: 320 nM
IC50 [2]: 470 nM
IC50 [3]: 500 nM
IC50 [4]: 620 nM

COc1ccc(C(=O)Nc2ccc(C#N)cc2)c(O)c1
IC50 [1]: 5470 nM
IC50 [2]: 5430 nM

N#Cc1ccc(NC(=O)c2cc(Cl)c(-c3ccccc3)cc2O)cc1
IC50 [1]: 520 nM
IC50 [2]: 480 nM

O=C(Nc1ccc(C(F)(F)F)cc1)c1cc(Cl)ccc1O
IC50 [1]: 510 nM
IC50 [2]: 740 nM
IC50 [3]: 710 nM
IC50 [4]: 1210 nM

Cc1cc(C#N)ccc1NC(=O)c1ccc2cccnc2c1O
IC50 [1]: 710 nM
IC50 [2]: 3240 nM
IC50 [3]: 270 nM
IC50 [4]: 230 nM

O=C(Nc1cc(Cl)cc(Cl)c1)c1cc(F)ccc1O
IC50 [1]: 600 nM
IC50 [2]: 780 nM
IC50 [3]: 710 nM
IC50 [4]: 1440 nM

O=C(Nc1ccc(Cl)c(Cl)c1)c1cc(F)ccc1O
IC50 [1]: 660 nM
IC50 [2]: 760 nM
IC50 [3]: 670 nM
IC50 [4]: 1370 nM

O=C(Nc1ccc(C(F)(F)F)c(Cl)c1)c1cc(Cl)ccc1O
IC50 [1]: 460 nM
IC50 [2]: 450 nM
IC50 [3]: 690 nM
IC50 [4]: 1220 nM

N#Cc1ccc(NC(=O)c2ccc(-c3cccnc3)cc2O)cc1
IC50 [1]: 6660 nM
IC50 [2]: 7940 nM

COc1cccc(C(=O)Nc2ccc(C#N)cc2)c1O
IC50 [1]: > 10000 nM
IC50 [2]: > 10000 nM

O=C(Nc1ccc(OC(F)(F)F)cc1Cl)c1cc(Cl)ccc1O
IC50 [1]: 650 nM
IC50 [2]: 620 nM
IC50 [3]: 880 nM
IC50 [4]: 1350 nM

N#Cc1ccc(NC(=O)c2cccc(Br)c2O)cc1
IC50 [1]: 2910 nM
IC50 [2]: 3260 nM

O=C(Nc1ccccc1)c1cc(F)ccc1O
IC50 [1]: > 10000 nM
IC50 [2]: > 10000 nM

O=C(Nc1ccc(C(F)(F)F)cc1)c1cc(Cl)c(-c2ccccc2)cc1O
IC50 [1]: 490 nM
IC50 [2]: 770 nM
IC50 [3]: 1160 nM
IC50 [4]: 800 nM

N#Cc1ccc(NC(=O)c2cccc3cc[nH]c23)cc1
IC50 [1]: > 10000 nM
IC50 [2]: > 10000 nM

O=C(Nc1cccc(C(F)(F)F)c1)c1cc(F)ccc1O
IC50 [1]: 970 nM
IC50 [2]: 1010 nM
IC50 [3]: 840 nM
IC50 [4]: 1800 nM

O=C(Nc1ccc(Cl)c(Br)c1)c1cc(Cl)ccc1O
IC50 [1]: 780 nM
IC50 [2]: 680 nM
IC50 [3]: 1350 nM
IC50 [4]: 3070 nM

O=C(Nc1ccc(OC(F)(F)F)c(Cl)c1)c1cc(F)ccc1O
IC50 [1]: 550 nM
IC50 [2]: 370 nM
IC50 [3]: 700 nM
IC50 [4]: 1000 nM

N#Cc1ccc(NC(=O)c2ccc(Cl)cc2O)cc1
IC50 [1]: 1300 nM
IC50 [2]: 1920 nM

N#Cc1ccc(NC(=O)c2ccc(F)cc2O)cc1
IC50 [1]: 1380 nM
IC50 [2]: 3150 nM

N#Cc1ccc(NC(=O)c2ccc3cccnc3c2O)c(Cl)c1
IC50 [1]: 910 nM
IC50 [2]: 3670 nM
IC50 [3]: 550 nM
IC50 [4]: 420 nM

N#Cc1ccc(NC(=O)c2ccc(-c3ccccc3)cc2O)cc1
IC50 [1]: 700 nM
IC50 [2]: 410 nM

N#Cc1ccc(NC(=O)c2cc(-c3ccccc3)ccc2O)cc1
IC50 [1]: 1350 nM
IC50 [2]: 1300 nM
